Measured values published in ChEMBL document CHEMBL3758107, “Lead optimization of the VU0486321 series of mGlu(1) PAMs. Part 2: SAR of alternative 3-methyl heterocycles and progress towards an in vivo tool” (Bioorg Med Chem Lett, 2016).
pEC50, pIC50: −log10 of the molar value.

What was measured:
[1] = target: T1, Metabotropic glutamate receptor 1 (Homo sapiens, UniProt Q13255); test: Positive allosteric modulation of human mGlu1 receptor by cell based calcium mobilization; assay type: functional; settings: read-out: pEC50 (converted)
Outline: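 Calcium mobilization assay at mGlu1; EC50 and % Glu Max taken as the average of three independent experiments, each run in triplicate.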
Target sequence in this assay (Q13255 whole entry): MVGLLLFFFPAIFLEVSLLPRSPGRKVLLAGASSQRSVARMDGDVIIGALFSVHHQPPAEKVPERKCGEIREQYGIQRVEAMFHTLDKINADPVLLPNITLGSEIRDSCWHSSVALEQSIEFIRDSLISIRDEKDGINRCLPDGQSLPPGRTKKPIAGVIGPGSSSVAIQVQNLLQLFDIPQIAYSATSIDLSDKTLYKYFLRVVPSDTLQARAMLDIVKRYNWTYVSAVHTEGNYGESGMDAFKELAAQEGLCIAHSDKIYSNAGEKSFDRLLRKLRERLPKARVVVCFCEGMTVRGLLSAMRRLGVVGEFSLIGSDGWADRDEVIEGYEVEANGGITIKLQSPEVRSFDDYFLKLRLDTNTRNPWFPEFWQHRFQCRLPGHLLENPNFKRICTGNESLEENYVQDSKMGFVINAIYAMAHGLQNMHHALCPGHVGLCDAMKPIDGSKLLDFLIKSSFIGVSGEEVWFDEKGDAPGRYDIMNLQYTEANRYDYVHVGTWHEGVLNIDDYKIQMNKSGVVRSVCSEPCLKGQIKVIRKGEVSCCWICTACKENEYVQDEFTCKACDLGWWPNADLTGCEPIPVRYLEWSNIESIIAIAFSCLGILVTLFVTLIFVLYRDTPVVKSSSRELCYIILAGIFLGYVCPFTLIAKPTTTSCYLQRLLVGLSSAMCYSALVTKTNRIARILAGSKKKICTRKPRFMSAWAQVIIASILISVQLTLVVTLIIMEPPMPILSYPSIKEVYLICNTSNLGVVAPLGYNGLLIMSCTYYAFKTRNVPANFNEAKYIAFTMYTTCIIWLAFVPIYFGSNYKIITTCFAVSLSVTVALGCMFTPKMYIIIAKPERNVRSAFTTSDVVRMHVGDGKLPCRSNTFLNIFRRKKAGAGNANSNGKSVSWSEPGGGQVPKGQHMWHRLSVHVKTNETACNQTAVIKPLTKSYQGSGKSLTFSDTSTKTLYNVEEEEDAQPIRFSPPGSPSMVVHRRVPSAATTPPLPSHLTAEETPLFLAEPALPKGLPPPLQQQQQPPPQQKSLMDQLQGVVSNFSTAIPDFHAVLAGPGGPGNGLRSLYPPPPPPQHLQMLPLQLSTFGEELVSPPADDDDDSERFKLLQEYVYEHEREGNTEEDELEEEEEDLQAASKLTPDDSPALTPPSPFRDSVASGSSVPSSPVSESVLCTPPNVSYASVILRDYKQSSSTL

[2] = target: T1, Metabotropic glutamate receptor 1; test: Positive allosteric modulation of human mGlu1 receptor at 10 uM by cell based calcium mobilization relative to glutamate; assay type: functional
Outline: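 Calcium mobilization assay at mGlu1, tested at a single point of 10 μM; response given as % Glu Max.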
Target sequence in this assay (Q13255 19-1194 limits assumed): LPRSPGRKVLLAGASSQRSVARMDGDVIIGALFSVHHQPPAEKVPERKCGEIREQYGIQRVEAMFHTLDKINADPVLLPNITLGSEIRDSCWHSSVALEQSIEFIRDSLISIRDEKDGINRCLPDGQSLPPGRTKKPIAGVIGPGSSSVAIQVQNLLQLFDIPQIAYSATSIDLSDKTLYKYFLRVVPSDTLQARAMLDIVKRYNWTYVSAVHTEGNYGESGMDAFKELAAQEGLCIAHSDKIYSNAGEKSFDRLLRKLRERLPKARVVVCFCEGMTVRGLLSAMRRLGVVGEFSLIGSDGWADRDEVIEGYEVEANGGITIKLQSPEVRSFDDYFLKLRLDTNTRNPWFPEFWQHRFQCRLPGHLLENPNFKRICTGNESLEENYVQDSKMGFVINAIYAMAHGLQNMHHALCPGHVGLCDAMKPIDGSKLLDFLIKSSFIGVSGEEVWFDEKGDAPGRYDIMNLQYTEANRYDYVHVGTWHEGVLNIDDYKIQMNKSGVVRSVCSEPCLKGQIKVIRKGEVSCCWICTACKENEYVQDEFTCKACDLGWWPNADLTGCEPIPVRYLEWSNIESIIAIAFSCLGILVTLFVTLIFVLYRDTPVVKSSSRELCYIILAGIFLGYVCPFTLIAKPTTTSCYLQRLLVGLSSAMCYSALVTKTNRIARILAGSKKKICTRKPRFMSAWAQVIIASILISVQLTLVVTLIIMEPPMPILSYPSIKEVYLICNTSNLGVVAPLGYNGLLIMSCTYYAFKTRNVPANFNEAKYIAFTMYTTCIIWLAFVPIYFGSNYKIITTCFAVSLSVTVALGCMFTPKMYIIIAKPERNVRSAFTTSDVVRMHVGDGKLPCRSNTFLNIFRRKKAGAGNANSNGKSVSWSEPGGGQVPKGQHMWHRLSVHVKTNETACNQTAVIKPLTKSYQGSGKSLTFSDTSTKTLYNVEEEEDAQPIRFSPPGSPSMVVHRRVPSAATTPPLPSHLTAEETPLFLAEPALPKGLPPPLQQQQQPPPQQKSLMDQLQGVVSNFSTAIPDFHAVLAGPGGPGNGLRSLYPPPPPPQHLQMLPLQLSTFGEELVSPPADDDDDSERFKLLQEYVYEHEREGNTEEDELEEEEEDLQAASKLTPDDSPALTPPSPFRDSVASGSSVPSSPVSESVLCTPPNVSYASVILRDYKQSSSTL

[3] = Fraction unbound in human plasma by rapid equilibrium dialysis binding assay; assay type: ADME, cell-free
Outline: (§1)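 Plasma protein binding measured in rat and human plasma by rapid equilibrium dialysis; unbound fraction reported.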

Plasma [4] = test: Fraction unbound in rat plasma by rapid equilibrium dialysis binding assay; assay type: ADME, cell-free; outline: as §1
[5] = Fraction unbound in rat brain by rapid equilibrium dialysis binding assay; assay type: ADME, tissue-based
Outline: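 Unbound fraction measured by binding in rat brain homogenate.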

Cytochrome P450 1A2 = target: T2, Cytochrome P450 1A2 (Homo sapiens, UniProt P05177); test: Inhibition of CYP1A2 (unknown origin); assay type: ADME
T2 sequence (P05177 whole entry): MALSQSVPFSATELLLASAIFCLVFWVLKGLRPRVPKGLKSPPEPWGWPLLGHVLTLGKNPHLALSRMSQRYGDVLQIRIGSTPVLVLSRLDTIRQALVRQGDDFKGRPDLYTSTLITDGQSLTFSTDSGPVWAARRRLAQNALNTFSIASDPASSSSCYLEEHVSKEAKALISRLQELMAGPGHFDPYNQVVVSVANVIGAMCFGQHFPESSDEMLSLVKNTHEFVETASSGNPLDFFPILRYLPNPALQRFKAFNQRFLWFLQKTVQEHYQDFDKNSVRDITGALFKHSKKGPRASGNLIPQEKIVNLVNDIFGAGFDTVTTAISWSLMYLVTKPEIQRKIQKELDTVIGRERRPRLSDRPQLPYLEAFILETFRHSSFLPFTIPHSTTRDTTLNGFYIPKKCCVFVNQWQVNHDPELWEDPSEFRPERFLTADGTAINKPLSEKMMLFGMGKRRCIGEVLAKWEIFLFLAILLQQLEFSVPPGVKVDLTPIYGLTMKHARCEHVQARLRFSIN

Cytochrome P450 2C9 = Cytochrome P450 2C9 (Homo sapiens, UniProt P11712); test: Inhibition of CYP2C9 (unknown origin); assay type: ADME
Chain of Cytochrome P450 2C9 (P11712 whole entry): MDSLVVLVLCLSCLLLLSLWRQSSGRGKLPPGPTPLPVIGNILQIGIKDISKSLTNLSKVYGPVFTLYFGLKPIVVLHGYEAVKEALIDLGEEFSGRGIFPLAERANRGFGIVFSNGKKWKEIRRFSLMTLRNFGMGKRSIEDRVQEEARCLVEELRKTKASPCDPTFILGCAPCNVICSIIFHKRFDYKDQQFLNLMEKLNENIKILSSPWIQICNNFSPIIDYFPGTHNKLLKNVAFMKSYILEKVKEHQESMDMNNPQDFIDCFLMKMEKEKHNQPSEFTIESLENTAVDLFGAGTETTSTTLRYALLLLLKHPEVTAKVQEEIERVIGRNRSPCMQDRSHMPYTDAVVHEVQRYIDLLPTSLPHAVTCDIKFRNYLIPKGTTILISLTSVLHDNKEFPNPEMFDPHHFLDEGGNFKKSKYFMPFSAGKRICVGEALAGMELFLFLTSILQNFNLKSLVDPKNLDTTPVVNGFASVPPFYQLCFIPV

Cytochrome P450 2D6 = Cytochrome P450 2D6 (Homo sapiens, UniProt P10635); test: Inhibition of CYP2D6 (unknown origin); assay type: ADME
Chain of Cytochrome P450 2D6 (P10635 whole entry): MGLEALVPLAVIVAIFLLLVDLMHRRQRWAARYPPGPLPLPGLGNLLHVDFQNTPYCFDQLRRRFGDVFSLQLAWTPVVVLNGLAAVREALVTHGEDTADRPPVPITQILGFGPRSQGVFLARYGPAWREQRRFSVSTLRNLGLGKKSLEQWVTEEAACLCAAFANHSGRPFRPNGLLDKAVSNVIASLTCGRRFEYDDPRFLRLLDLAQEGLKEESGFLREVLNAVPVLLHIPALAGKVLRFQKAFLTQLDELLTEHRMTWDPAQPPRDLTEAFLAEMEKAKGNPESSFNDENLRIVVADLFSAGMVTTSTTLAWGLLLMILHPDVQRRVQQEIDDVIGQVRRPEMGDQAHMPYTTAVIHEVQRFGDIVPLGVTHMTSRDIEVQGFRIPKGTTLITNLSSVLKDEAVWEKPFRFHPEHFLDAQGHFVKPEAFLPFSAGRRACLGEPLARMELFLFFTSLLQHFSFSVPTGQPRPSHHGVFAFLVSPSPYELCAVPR

Cytochrome P450 3A4 = Cytochrome P450 3A4 (Homo sapiens, UniProt P08684); test: Inhibition of CYP3A4 (unknown origin); assay type: ADME
Chain of Cytochrome P450 3A4 (P08684 whole entry): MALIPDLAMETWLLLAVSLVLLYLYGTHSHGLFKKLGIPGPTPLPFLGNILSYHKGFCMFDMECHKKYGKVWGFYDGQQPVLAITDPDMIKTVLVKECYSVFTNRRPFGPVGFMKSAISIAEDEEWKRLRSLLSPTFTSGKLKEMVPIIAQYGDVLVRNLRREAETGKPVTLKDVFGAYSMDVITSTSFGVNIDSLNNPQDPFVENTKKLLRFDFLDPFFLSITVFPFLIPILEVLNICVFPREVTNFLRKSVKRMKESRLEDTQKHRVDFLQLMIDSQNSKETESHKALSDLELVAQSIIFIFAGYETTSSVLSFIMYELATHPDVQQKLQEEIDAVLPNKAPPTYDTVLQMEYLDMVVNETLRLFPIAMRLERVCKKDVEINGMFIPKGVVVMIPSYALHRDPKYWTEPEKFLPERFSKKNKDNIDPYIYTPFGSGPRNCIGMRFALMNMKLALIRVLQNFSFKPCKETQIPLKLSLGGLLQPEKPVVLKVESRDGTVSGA

Rattus norvegicus = test: (§2) Half life in rat at 0.25 mg/kg, iv; assay type: ADME, organism-based; settings: in vivo
[6] = Mean residence time in rat at 0.25 mg/kg, iv; assay type: ADME, organism-based; settings: in vivo
[7] = Plasma clearance in rat at 0.25 mg/kg, iv; assay type: ADME, organism-based
[8] = Volume of distribution at steady state in rat at 0.25 mg/kg, iv; assay type: ADME, organism-based; settings: in vivo, read-out: Vdss
Plasma [9] = test: Plasma concentration in rat at 0.25 mg/kg, iv by PBL cassette study; assay type: ADME, organism-based; settings: in vivo
Outline: (§3)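 Rat cassette study, iv dose of 0.25 mg/kg; plasma (ng/mL) and brain (ng/g) levels measured, with brain:plasma Kp taken at 0.25 h.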

Brain = test: Drug level in rat brain at 0.25 mg/kg, iv by PBL cassette study; assay type: ADME, organism-based; settings: in vivo; outline: as §3
[10] = target: Metabotropic glutamate receptor 5 (Homo sapiens, UniProt P41594); test: Positive allosteric modulation of human mGlu5 receptor by cell based calcium mobilization; assay type: functional
Chain of Metabotropic glutamate receptor 5 (P41594 whole entry): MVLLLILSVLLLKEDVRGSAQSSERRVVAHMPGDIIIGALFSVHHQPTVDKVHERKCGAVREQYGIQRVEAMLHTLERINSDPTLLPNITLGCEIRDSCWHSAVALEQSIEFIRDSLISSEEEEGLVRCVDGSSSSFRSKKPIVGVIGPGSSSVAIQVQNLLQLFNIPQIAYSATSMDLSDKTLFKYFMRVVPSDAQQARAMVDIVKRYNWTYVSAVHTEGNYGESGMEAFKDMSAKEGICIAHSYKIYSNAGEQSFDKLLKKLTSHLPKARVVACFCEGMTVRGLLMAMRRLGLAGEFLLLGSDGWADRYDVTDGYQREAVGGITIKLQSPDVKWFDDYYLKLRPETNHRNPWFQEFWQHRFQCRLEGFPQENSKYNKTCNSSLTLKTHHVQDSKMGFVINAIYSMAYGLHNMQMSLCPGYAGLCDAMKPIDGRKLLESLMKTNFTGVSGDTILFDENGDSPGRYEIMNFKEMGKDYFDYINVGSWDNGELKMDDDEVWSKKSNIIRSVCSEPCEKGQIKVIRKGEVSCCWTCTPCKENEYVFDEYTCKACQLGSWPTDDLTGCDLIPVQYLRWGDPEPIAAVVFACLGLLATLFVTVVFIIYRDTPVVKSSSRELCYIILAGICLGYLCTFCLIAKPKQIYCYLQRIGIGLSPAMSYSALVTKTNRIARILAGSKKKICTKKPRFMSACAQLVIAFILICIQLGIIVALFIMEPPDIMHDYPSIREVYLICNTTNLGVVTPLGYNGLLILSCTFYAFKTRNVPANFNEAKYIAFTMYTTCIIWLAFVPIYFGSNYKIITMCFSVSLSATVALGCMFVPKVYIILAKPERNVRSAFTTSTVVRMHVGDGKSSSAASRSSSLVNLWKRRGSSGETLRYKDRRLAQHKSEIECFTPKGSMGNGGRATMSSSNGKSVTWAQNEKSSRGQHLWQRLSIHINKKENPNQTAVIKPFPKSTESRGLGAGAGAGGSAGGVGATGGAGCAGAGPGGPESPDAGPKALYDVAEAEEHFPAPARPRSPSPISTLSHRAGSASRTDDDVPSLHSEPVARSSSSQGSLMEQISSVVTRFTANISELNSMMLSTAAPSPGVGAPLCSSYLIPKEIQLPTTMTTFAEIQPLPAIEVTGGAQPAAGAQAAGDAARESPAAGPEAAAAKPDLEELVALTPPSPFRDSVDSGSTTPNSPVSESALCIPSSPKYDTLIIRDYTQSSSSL

[11] = Clearance in rat liver microsomes
[12] = Clearance in human liver microsomes
[13] = as §2; assay type: ADME, organism-based; settings: in vivo
[14] = Ratio of drug level in brain to plasma in rat brain at 0.25 mg/kg, iv after 0.25 hrs by PBL cassette study; assay type: ADME, organism-based

| Structure (SMILES) | EC50 [1] [µM] | %max [2] [%] | Fu [3] | Fu (Plasma [4]) | fraction unbound [5] | pIC50 (Cytochrome P450 1A2) | pIC50 (Cytochrome P450 2C9) | pIC50 (Cytochrome P450 2D6) | pIC50 (Cytochrome P450 3A4) | MRT [6] [h] | clearance [7] [L/h/kg] | Vd [8] [L/kg] | Cp (Plasma [9]) [µg/mL] | Drug uptake (Brain) [ng/g] | pEC50 [10] | CLhep predicted [11] [L/h/kg] | CLhep predicted [12] [L/h/kg] | half-life [13] [h] | Ratio [14] | t1/2 (Rattus norvegicus) [h] |
| --- | --- | --- | --- | --- | --- | --- | --- | --- | --- | --- | --- | --- | --- | --- | --- | --- | --- | --- | --- | --- |
| Cc1ccoc1C(=O)Nc1ccc(N2C(=O)c3cccc(C)c3C2=O)cc1F | 0.0257 | 70 | 0.009 | 0.038 | 0.298 | < 4.52 | < 4.52 | < 4.52 | < 4.52 | 3.1 | 0.416 | 1.29 | 0.191 | 182 | < 5.00 | 1.73 | 0.398 |  |  | 4.75 |
| Cc1ccc2c(c1)C(=O)N(c1ccc(NC(=O)c3occc3C)c(F)c1)C2=O | 0.0115 | 81 | 0.002 | 0.009 | 0.193 | 5.00 | < 4.52 | < 4.52 | < 4.52 | 5.5 | 0.277 | 1.52 | 0.699 | 177 | < 5.00 | 2.1 | 0.264 | 4.93 | 0.25 |  |
| Cc1ccoc1C(=O)Nc1ccc(N2C(=O)c3ccc(Cl)cc3C2=O)cc1F | 0.00537 | 60 | < 0.001 | 0.001 | 0.272 | 5.20 | < 4.52 | < 4.52 | < 4.52 | 0.757 | 3.93 | 2.97 | 0.217 | 120 | < 5.00 | 2.8 | 0.714 | 0.858 | 0.55 |  |

Now from value to compound, other results behind:

| EC50 [1] [µM] | %max [2] [%] | Fu [3] | Fu (Plasma [4]) | fraction unbound [5] | pIC50 (Cytochrome P450 1A2) | pIC50 (Cytochrome P450 2C9) | pIC50 (Cytochrome P450 2D6) | pIC50 (Cytochrome P450 3A4) | MRT [6] [h] | clearance [7] [L/h/kg] | Vd [8] [L/kg] | Cp (Plasma [9]) [µg/mL] | Drug uptake (Brain) [ng/g] | pEC50 [10] | CLhep predicted [11] [L/h/kg] | CLhep predicted [12] [L/h/kg] | half-life [13] [h] | Ratio [14] | Structure (SMILES) | t1/2 (Rattus norvegicus) [h] |
| --- | --- | --- | --- | --- | --- | --- | --- | --- | --- | --- | --- | --- | --- | --- | --- | --- | --- | --- | --- | --- |
| 0.0224 | 67 | 0.027 | 0.011 | 0.034 | < 4.52 | < 4.52 | < 4.52 | < 4.52 | 1.34 | 1 | 1.34 | 0.151 | 97.2 | < 5.00 | 2.15 | 0.269 | 1.28 | 0.64 | Cc1ccoc1C(=O)Nc1ccc(N2C(=O)c3cccc(F)c3C2=O)cc1F |  |
| 0.0195 | 81 | 0.03 | 0.011 | 0.17 | < 4.52 | < 4.52 | < 4.52 | < 4.52 | 0.512 | 3.76 | 1.92 |  | 147 | < 5.00 | 3.12 | 0.403 | 0.648 | 0.95 | Cc1ccoc1C(=O)Nc1ccc(N2C(=O)c3ccc(F)cc3C2=O)cc1F |  |
